For 23 compounds, Ki and Ratio Ki results are on record in ChEMBL document CHEMBL1833919, “Does the combination of optimal substitutions at the C²-, N⁵- and N⁸-positions of the pyrazolo-triazolo-pyrimidine scaffold guarantee selective modulation of the human A₃ adenosine receptors?” (Bioorg Med Chem, 2011).

Molecules are shown by their SMILES.

One assay concerns the target T1, Adenosine receptor A3 (Homo sapiens, UniProt P0DMS8).
T1 sequence (P0DMS8 whole entry): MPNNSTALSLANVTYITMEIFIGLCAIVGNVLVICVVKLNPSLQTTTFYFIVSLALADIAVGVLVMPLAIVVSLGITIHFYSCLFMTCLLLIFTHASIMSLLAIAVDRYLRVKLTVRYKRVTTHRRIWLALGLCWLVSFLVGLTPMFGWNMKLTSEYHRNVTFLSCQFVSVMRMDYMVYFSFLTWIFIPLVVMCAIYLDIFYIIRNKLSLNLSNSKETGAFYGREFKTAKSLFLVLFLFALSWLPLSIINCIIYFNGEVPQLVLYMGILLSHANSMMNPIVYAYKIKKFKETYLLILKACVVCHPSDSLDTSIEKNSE
The experiment in a line: Displacement of [3H]NECA from human recombinant adenosine A3 receptor expressed in CHO cells after 3 hrs. The format is cell-based. An outline of the steps:
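20 μg membrane protein in 50 mM Tris/HCl, 1 mM EDTA, 10 mM MgCl2, pH 8.25 with 10 nM [3H]NECA and test compound over a concentration range, 3 h at 25 °C. Nonspecific binding with 100 μM R-PIA. Filtration, then counting. Ki via Cheng-Prusoff; n = 3-6, geometric means with 95% CI.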
On the technique in general: Loss of bound radioactivity is the signal in a displacement assay; it reports binding, not function.

The next assay deals with T2, Adenosine receptor A2b (Homo sapiens, UniProt P29275).
T2 sequence (P29275 whole entry): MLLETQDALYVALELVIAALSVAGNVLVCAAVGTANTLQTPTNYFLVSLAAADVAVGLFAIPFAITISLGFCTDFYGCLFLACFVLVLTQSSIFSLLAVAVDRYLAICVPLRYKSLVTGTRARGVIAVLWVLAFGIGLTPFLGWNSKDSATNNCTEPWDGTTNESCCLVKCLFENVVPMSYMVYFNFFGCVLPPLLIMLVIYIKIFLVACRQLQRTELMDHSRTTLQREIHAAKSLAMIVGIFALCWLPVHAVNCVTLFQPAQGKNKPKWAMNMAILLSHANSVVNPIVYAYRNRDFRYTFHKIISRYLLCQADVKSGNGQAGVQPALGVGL
The experiment in a line: Antagonist activity human recombinant adenosine 2B receptor expressed in CHO cells assessed as inhibition of NECA-stimulated adenylyl cyclase activity. The assay is classed as functional, cell-based. An outline of the steps: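 Membranes from hA2B-expressing CHO cells, single 54,000g 30-min spin, resuspended in 50 mM Tris/HCl pH 7.4 and used at once. Incubated 20 min with about 150,000 cpm [α-32P]ATP, no EGTA or NaCl. IC50 from concentration-dependent inhibition of NECA-stimulated adenylyl cyclase, converted to Ki; n = 3-6, geometric means with 95% confidence limits.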

For another assay, the species on record is Homo sapiens. Kind of assay: Selectivity ratio of Ki for human recombinant adenosine 2a receptor to Ki for human recombinant adenosine A3 receptor.
The next assay addresses Adenosine receptor A2a (Homo sapiens, UniProt P29274). The experiment in a line: Displacement of [3H]NECA from human recombinant adenosine 2A receptor expressed in CHO cells after 3 hrs. The assay is classed as cell-based. An outline of the steps: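 Membranes at 50 μg protein, incubated 3 h at 25 °C in 50 mM Tris/HCl, 10 mM MgCl2, pH 7.4 with 30 nM [3H]NECA and varied test concentrations. 100 μM R-PIA defined nonspecific binding. Bound ligand separated on glass-fiber filters and counted. Ki by Cheng-Prusoff; n = 3-6, geometric means, 95% CI.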

The target in the next assay is T3, Adenosine receptor A1 (Homo sapiens, UniProt P30542).
T3 sequence (P30542 whole entry): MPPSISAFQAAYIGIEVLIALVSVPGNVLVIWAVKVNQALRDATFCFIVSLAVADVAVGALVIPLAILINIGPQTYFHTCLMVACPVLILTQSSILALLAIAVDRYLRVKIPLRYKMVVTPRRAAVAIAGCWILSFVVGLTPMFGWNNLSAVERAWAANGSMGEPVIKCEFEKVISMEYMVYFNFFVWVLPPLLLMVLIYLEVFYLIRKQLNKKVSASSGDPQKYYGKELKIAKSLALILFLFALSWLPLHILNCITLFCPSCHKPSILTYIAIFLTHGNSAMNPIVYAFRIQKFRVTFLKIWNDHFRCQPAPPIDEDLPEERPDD
Kind of assay: Displacement of [3H]CCPA from human recombinant adenosine A1 receptor expressed in CHO cells after 3 hrs. The assay is classed as cell-based. In short, it runs like this: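 CHO membranes (two-step spin, stored -80 °C), 20 μg protein, incubated 3 h at 25 °C in 200 μL 50 mM Tris/HCl pH 7.4 with 1 nM [3H]CCPA, 0.2 U/mL adenosine deaminase and a range of test concentrations. Nonspecific binding with 1 mM theophylline. Filtration and scintillation counting. Ki by Cheng-Prusoff; n = 3-6, geometric means, 95% CI.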

Assay [1] concerns the target Adenosine receptors; A1 & A3 (Homo sapiens) (UniProt P30542+P0DMS8). The experiment in a line: Selectivity ratio of Ki for human recombinant adenosine A1 receptor to Ki for human recombinant adenosine A3 receptor.

Sequence of Adenosine receptor A2a (P29274 whole entry): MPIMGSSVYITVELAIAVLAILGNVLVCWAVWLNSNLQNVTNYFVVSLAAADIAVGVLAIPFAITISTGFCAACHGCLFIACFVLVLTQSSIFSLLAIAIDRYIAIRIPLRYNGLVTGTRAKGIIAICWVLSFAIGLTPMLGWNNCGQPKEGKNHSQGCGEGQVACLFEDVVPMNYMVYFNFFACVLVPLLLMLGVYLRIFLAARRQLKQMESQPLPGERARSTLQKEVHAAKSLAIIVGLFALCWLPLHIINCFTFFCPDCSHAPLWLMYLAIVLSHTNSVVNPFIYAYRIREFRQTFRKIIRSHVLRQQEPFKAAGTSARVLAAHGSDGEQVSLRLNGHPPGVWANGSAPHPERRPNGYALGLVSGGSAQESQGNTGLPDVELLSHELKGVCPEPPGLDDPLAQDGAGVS

The term Ki denotes a measure of affinity in units of concentration, obtained from inhibition or displacement. Regarding `COc1ccc(NC(=O)Nc2nc3nn(C)cc3c3nc(-c4ccc(Br)cc4)nn23)cc1`, the Ki on Adenosine receptor A3 is 1.95 nM; at Adenosine receptor A2b, greater than 10 µM; on Adenosine receptor A2a, 8.4 µM; on Adenosine receptor A1, greater than 10 µM. Moreover, the Ratio Ki in the assay listed under Homo sapiens was 4310; in assay [1], greater than 5130.
In the case of `O=C(Cc1ccccc1)Nc1nc2nn(CCc3ccccc3)cc2c2nc(-c3ccccc3)nn12`, the Ki was 3.02 nM at Adenosine receptor A3, greater than 30 µM on Adenosine receptor A2b, 0.614 µM on Adenosine receptor A2a and 0.192 µM on Adenosine receptor A1. Moreover, the results for the Ratio Ki (in the assay listed under Homo sapiens; in assay [1]) were 203 and 63.6, respectively.
Regarding `Cn1cc2c(nc(N)n3nc(-c4ccc(C(F)(F)F)cc4)nc23)n1`, the Ki at Adenosine receptor A3 was 304 nM; at Adenosine receptor A2b it was greater than 10 µM; on Adenosine receptor A2a it was 6.93 µM; on Adenosine receptor A1, greater than 100 µM. The Ratio Ki is 22.8 in the assay filed under Homo sapiens and greater than 329 in assay [1].
As to `Cn1cc2c(nc(NC(=O)Nc3ccccc3)n3nc(-c4ccc(Cl)cc4)nc23)n1`, the Ki is 1.71 nM on Adenosine receptor A3, greater than 10 µM at Adenosine receptor A2b, 0.987 µM at Adenosine receptor A2a and 5.55 µM on Adenosine receptor A1. Also, the results for the Ratio Ki (in the assay filed under Homo sapiens; in assay [1]) were 577 and 3250, respectively.
For `COc1ccc(NC(=O)Nc2nc3nn(C)cc3c3nc(-c4ccc(Cl)cc4)nn23)cc1`, the Ki at Adenosine receptor A3 is 1.33 nM; on Adenosine receptor A2b, greater than 10 µM; at Adenosine receptor A2a, 1.46 µM; at Adenosine receptor A1 it was 6.49 µM. Further, the Ratio Ki was 1100 in the assay listed under Homo sapiens and 4880 in assay [1].
As for `COc1ccc(-c2nc3c4cn(CCc5ccccc5)nc4nc(NC(=O)c4ccccc4)n3n2)cc1`, the Ki at Adenosine receptor A3 was 28.9 nM; at Adenosine receptor A2b it was greater than 10 µM; on Adenosine receptor A2a it was 25.2 µM; at Adenosine receptor A1 it was 0.831 µM. The Ratio Ki was determined as 872 in the assay filed under Homo sapiens and 28.8 in assay [1].
With `O=C(Cc1ccccc1)Nc1nc2nn(CCc3ccccc3)cc2c2nc(-c3ccc(Cl)cc3)nn12`, the Ki at Adenosine receptor A2b was greater than 30 µM; on Adenosine receptor A2a it was 3.09 µM; on Adenosine receptor A1 it was 0.932 µM. Besides, the Ratio Ki in the assay filed under Homo sapiens was 364; in assay [1], 110.
With `Cn1cc2c(nc(NC(=O)Nc3ccc(F)cc3)n3nc(-c4ccc(Cl)cc4)nc23)n1`, the Ki was 5.3 nM on Adenosine receptor A3, greater than 10 µM on Adenosine receptor A2b, 1.06 µM on Adenosine receptor A2a and greater than 30 µM at Adenosine receptor A1. The Ratio Ki in the assay filed under Homo sapiens is 200; in assay [1], greater than 5660.
For the compound `Cn1cc2c(nc(NC(=O)Nc3ccccc3)n3nc(-c4ccco4)nc23)n1`, the Ratio Ki was determined as 2380 in the assay listed under Homo sapiens and 3710 in assay [1].
As for `O=C(Nc1nc2nn(CCc3ccccc3)cc2c2nc(-c3ccc(Cl)cc3)nn12)c1ccccc1`, the Ki at Adenosine receptor A3 was 11.4 nM; at Adenosine receptor A2b, greater than 30 µM; on Adenosine receptor A2a it was 19.4 µM; at Adenosine receptor A1, 0.221 µM. Moreover, the Ratio Ki was 1700 in the assay listed under Homo sapiens and 19.4 in assay [1].
With `O=C(Nc1nc2nn(CCc3ccccc3)cc2c2nc(-c3ccc(F)cc3)nn12)c1ccccc1`, the Ki at Adenosine receptor A3 is 17.1 nM; at Adenosine receptor A2b, greater than 30 µM; at Adenosine receptor A2a it was 4.04 µM; on Adenosine receptor A1, 0.395 µM. Besides, the Ratio Ki in the assay listed under Homo sapiens came to 236; in assay [1], 23.1.
Take `COc1ccc(NC(=O)Nc2nc3nn(C)cc3c3nc(-c4ccc(-c5ccccc5)cc4)nn23)cc1`: the Ki at Adenosine receptor A3 was 2.1 nM; at Adenosine receptor A2b, greater than 10 µM; at Adenosine receptor A2a it was greater than 100 µM; on Adenosine receptor A1, greater than 100 µM. Further, the Ratio Ki (in the assay filed under Homo sapiens; in assay [1]) was greater than 47600 in each case.
For `Cn1cc2c(nc(NC(=O)Nc3ccccc3)n3nc(-c4ccc(Br)cc4)nc23)n1`, the Ki on Adenosine receptor A3 is 2.5 nM; on Adenosine receptor A2b, greater than 10 µM; on Adenosine receptor A2a it was 2.36 µM; on Adenosine receptor A1 it was greater than 10 µM. Moreover, the Ratio Ki is 944 in the assay listed under Homo sapiens and greater than 4000 in assay [1].
`Cn1cc2c(nc(NC(=O)Nc3ccc(F)cc3)n3nc(-c4ccc(-c5ccccc5)cc4)nc23)n1`: the Ki at Adenosine receptor A3 is 4.06 nM; on Adenosine receptor A2b it was greater than 10 µM; at Adenosine receptor A2a, greater than 100 µM; on Adenosine receptor A1, greater than 100 µM. Moreover, the Ratio Ki (in the assay listed under Homo sapiens; in assay [1]) was greater than 24600 in each case.
For the compound `O=C(Cc1ccccc1)Nc1nc2nn(CCc3ccccc3)cc2c2nc(-c3ccc(Br)cc3)nn12`, the Ki at Adenosine receptor A3 was greater than 10000 nM; on Adenosine receptor A2b, greater than 10 µM; on Adenosine receptor A2a, greater than 10 µM; at Adenosine receptor A1, greater than 10 µM.
Turning to `Cn1cc2c(nc(NC(=O)Nc3ccccc3)n3nc(-c4ccc(C(F)(F)F)cc4)nc23)n1`, the Ki on Adenosine receptor A3 was 3.44 nM; on Adenosine receptor A2b, greater than 10 µM; on Adenosine receptor A2a it was 36 µM; at Adenosine receptor A1, 12.9 µM. Besides, the Ratio Ki in the assay listed under Homo sapiens amounted to 10500; in assay [1] it was 3750.
For `Cn1cc2c(nc(NC(=O)Nc3ccc(F)cc3)n3nc(-c4ccc(Br)cc4)nc23)n1`, the Ki is 1.72 nM on Adenosine receptor A3, greater than 10 µM at Adenosine receptor A2b, 5.93 µM at Adenosine receptor A2a and greater than 30 µM on Adenosine receptor A1. In addition, the Ratio Ki in the assay filed under Homo sapiens was 3450; in assay [1], greater than 17400.
Turning to `Cn1cc2c(nc(N)n3nc(-c4ccc(-c5ccccc5)cc4)nc23)n1`, the Ki was 147 nM on Adenosine receptor A3, greater than 10 µM at Adenosine receptor A2b, greater than 30 µM on Adenosine receptor A2a and greater than 100 µM at Adenosine receptor A1. The values for the Ratio Ki (in the assay listed under Homo sapiens; in assay [1]) were greater than 204 and greater than 680, respectively.
Turning to `Cn1cc2c(nc(NC(=O)Nc3ccc(F)cc3)n3nc(-c4ccc(C(F)(F)F)cc4)nc23)n1`, the Ki at Adenosine receptor A3 is 1.91 nM; at Adenosine receptor A2b, greater than 10 µM; on Adenosine receptor A2a it was greater than 30 µM; at Adenosine receptor A1, 4.42 µM. Moreover, the Ratio Ki in the assay filed under Homo sapiens is greater than 15700; in assay [1], 2310.
With `O=C(Cc1ccccc1)Nc1nc2nn(CCc3ccccc3)cc2c2nc(-c3ccc(F)cc3)nn12`, the Ki was 3.34 nM at Adenosine receptor A3, greater than 30 µM on Adenosine receptor A2b, 0.571 µM at Adenosine receptor A2a and 0.232 µM on Adenosine receptor A1. The Ratio Ki is 171 in the assay filed under Homo sapiens and 69.5 in assay [1].
`Cn1cc2c(nc(NC(=O)Nc3ccccc3)n3nc(-c4ccc(-c5ccccc5)cc4)nc23)n1`: the Ki at Adenosine receptor A3 is 5.9 nM; at Adenosine receptor A2b, greater than 10 µM; on Adenosine receptor A2a, greater than 30 µM; at Adenosine receptor A1, greater than 30 µM. The Ratio Ki (in the assay listed under Homo sapiens; in assay [1]) was greater than 5090 each time.
Regarding `COc1ccc(NC(=O)Nc2nc3nn(C)cc3c3nc(-c4ccc(C(F)(F)F)cc4)nn23)cc1`, the Ki at Adenosine receptor A3 is 2.36 nM; on Adenosine receptor A2b it was greater than 10 µM; on Adenosine receptor A2a, greater than 100 µM; on Adenosine receptor A1 it was greater than 100 µM. In addition, the Ratio Ki (in the assay filed under Homo sapiens; in assay [1]) was greater than 42400 throughout.
In the case of `O=C(Cc1ccccc1)Nc1nc2nn(CCc3ccccc3)cc2c2nc(-c3ccco3)nn12`, the Ki on Adenosine receptor A3 came to 45 nM. Further, the Ratio Ki in the assay filed under Homo sapiens was determined as 1.33; in assay [1], 2.67.
